The results in this text go back to ChEMBL document CHEMBL2062446, “Design of a Potent CB1 Receptor Antagonist Series: Potential Scaffold for Peripherally-Targeted Agents” (ACS Med Chem Lett, 2012).

Structures are written as SMILES.

One data set deals with MDR1. The data set is described as follows: Apparent permeability from apical to basal side of MDCK cells expressing MDR1. It counts as ADME, cell-based, Canis lupus familiaris. The following applies: dog. The essentials: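 MDCK cells transfected with the MDR1 gene were used to assess whether compounds are MDR1 transporter substrates.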
One may read the Papp A→B as the apparent permeability from the apical to the basolateral side of a cell layer. Turning to `CC(C)C(=O)N[C@@H]1CCCOc2c1nn(-c1ccccc1Cl)c2-c1ccc(Cl)cc1`, the apical-to-basolateral permeability (Papp A→B) was 8.4 ×10⁻⁶ cm/s.

On to `CCOCC(=O)NC1CCCOc2c1nn(-c1ccccc1Cl)c2-c1ccc(Cl)cc1` (configuration not stated), for which the Papp A→B was 6.5 ×10⁻⁶ cm/s.

In the case of `N#CC1(C(=O)NC2CCCOc3c2nn(-c2ccccc2Cl)c3-c2ccc(Cl)cc2)CC1` (configuration not stated), the apical-to-basolateral permeability (Papp A→B) is 1 ×10⁻⁶ cm/s.

Consider `CC(F)(F)CN1CCOc2c(nn(-c3ccccc3Cl)c2-c2ccc(Cl)cc2)C1=O`, for which the apical-to-basolateral permeability (Papp A→B) was 7.1 ×10⁻⁶ cm/s.

On to `CC(=O)NC1CCCOc2c1nn(-c1ccccc1Cl)c2-c1ccc(Cl)cc1` (racemic), for which the Papp A→B was determined as 14.1 ×10⁻⁶ cm/s.

`CCC(=O)NC1CCCOc2c1nn(-c1ccccc1Cl)c2-c1ccc(Cl)cc1` (racemic): the apical-to-basolateral permeability (Papp A→B) came to 12.1 ×10⁻⁶ cm/s.

As for `CC(C)C(=O)NC1CCCOc2c1nn(-c1ccccc1Cl)c2-c1ccc(Cl)cc1` (racemic), the Papp A→B was determined as 6.9 ×10⁻⁶ cm/s.

On to `O=C(NC1CCCOc2c1nn(-c1ccccc1Cl)c2-c1ccc(Cl)cc1)C1CCOCC1` (racemic), for which the apparent permeability from apical to basolateral (Papp A→B) was found to be 6.8 ×10⁻⁶ cm/s.

Regarding `COCC(=O)NC1CCCOc2c1nn(-c1ccccc1Cl)c2-c1ccc(Cl)cc1` (racemic), the Papp A→B amounted to 9.1 ×10⁻⁶ cm/s.

With `COC(=O)NC1CCCOc2c1nn(-c1ccccc1Cl)c2-c1ccc(Cl)cc1` (racemic), the apparent permeability from apical to basolateral (Papp A→B) worked out at 9.1 ×10⁻⁶ cm/s.

On to `CCNC(=O)NC1CCCOc2c1nn(-c1ccccc1Cl)c2-c1ccc(Cl)cc1` (racemic), for which the apical-to-basolateral permeability (Papp A→B) amounted to 6.3 ×10⁻⁶ cm/s.

Regarding `O=C(NC1CCCOc2c1nn(-c1ccccc1Cl)c2-c1ccc(Cl)cc1)c1ccon1` (racemic), the Papp A→B amounted to 6.6 ×10⁻⁶ cm/s.

For `O=C(NC1CCCOc2c1nn(-c1ccccc1Cl)c2-c1ccc(Cl)cc1)c1ccno1` (racemic), the Papp A→B was 3.2 ×10⁻⁶ cm/s.

With `O=C(NC1CCCOc2c1nn(-c1ccccc1Cl)c2-c1ccc(Cl)cc1)c1cnon1` (racemic), the Papp A→B came out at 3 ×10⁻⁶ cm/s.

As to `CS(=O)(=O)CC(=O)NC1CCCOc2c1nn(-c1ccccc1Cl)c2-c1ccc(Cl)cc1` (racemic), the Papp A→B amounted to 2.7 ×10⁻⁶ cm/s.

As for `O=C1CCCN1C1CCCOc2c1nn(-c1ccccc1Cl)c2-c1ccc(Cl)cc1` (racemic), the Papp A→B stood at 11.2 ×10⁻⁶ cm/s.

Test system in the next data set: not listed separately
The data set is described as follows: 1-Octanol-sodium phosphate buffer partition coefficient, log D of the compound at pH 7.4 after 24 hrs by shake flask method. It counts as physicochemical.
Settings: not given
What is called logD is lipophilicity at a set pH, counting ionised and neutral species. Read a high logD as a more lipophilic compound. `CC(F)(F)CN1CCOc2c(nn(-c3ccccc3Cl)c2-c2ccc(Cl)cc2)C1=O` came in with a logD at 24 h of 4.1.
